The values that follow come from ChEMBL document CHEMBL4513216, “Probing the Open Global Health Chemical Diversity Library for Multistage-Active Starting Points for Next-Generation Antimalarials” (ACS Infect Dis, 2020).

The data set in a line: Toxicity liver stage against HepG2, at 10uM. Type of data set: cell-based. Further details: test concentration 10 uM, cell line HepG2-A16-CD81EGFP. The settings on record: human, HepG2-A16-CD81EGFP cells; read-out: INHIBITION
The procedure, abridged: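 Uninfected HepG2-A16-CD81EGFP cells, 3 × 10^3 per well, 1536-well, plated on prespotted compound at 10 μM final, parasite-free screening media added to match infected plates; puromycin 10 μM positive, DMSO 0.5% negative; run in parallel with 48 h PbLuc assay at 37 °C, 5% CO2; viability by CellTiter-Glo luminescence, normalized to controls.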
Regarding `CN(C)CCCNCC1CCOC(C)(C)C1` (stereo unspecified), the cytotoxicity at 10 µM was -8.02%.
For the molecule `CO[C@@H]1CN(c2ccccc2)S(=O)(=O)[C@@]12CCN(S(C)(=O)=O)C2`, the cytotoxicity at 10 µM is 2.21%.
The same measure for `O=C(c1ccccc1)N(CC1CC1)c1cccnc1`: 7.27%; for `Cc1c(OCC(=O)NCc2ccccc2Cl)c(=O)ccn1C`: -40.5%.
The same measure for `CCOC(=O)Cc1csc(NC(=O)c2cc(=O)c(OC)c[nH]2)n1`: -43.8%; for `COc1cn(CC(=O)N2CCN(c3ccc(F)cc3)CC2)c(C)cc1=O`: 2.29%.
For `COCCCNC(=O)C1CN(C(=O)c2cnccn2)C1` the value was 0.722%; for `CCC(C)N1CCc2c(C(=O)N3CCOCC3)n[nH]c2C1` (stereo unspecified), 1.88%.
For `Cc1cnc(N2C(=O)CSC2c2ccc(N(C)C)cc2)s1` (stereo unspecified), the cytotoxicity at 10 µM came out at 6.07%.
For `Cc1nn2c(=O)/c(=C\c3cccs3)sc2nc1=O` the value was 7.19%.
The same measure for `Clc1ccc(-n2nnnc2C2(NCc3ccco3)CCCCC2)cc1`: 15.7%; for `Cc1ccn(CC(=O)Nc2cc(-c3ccncc3)[nH]n2)n1`: -14.8%; for `CNc1cnc(CC2COCCN(CCOc3ccccc3)C2)cn1` (stereo unspecified): -0.257%.
As for `Cc1cc2cc(C(=O)N[C@@H]3CC[C@@H](N4CCNC(=O)C4)[C@@H]3O)ccc2o1`, the cytotoxicity at 10 µM was -5%.
For `CN(C)C(=O)CN1CCCCC1c1nc(N)ncc1-c1cccc(F)c1` (stereo unspecified) the value was -3.68%.
The same measure for `CCOc1nnc(CN(CC)CC(=O)NC(C)C)s1`: 3.88%; for `Cc1nc(-c2ccccc2)sc1CNC(=O)c1ccc(=O)n(C)c1`: -6.09%; for `O=C(Nc1cccnc1N1CCSCC1)c1ccc2c(c1)CCO2`: -0.678%.
The same measure for `O=S(=O)(CCCn1cncn1)Cc1ccc(F)cc1Cl`: 7.49%.
As for `CCOCCOC(C)C(=O)Nc1ccnn1-c1ccccc1C` (stereo unspecified), the cytotoxicity at 10 µM is -0.308%.
The same measure for `CCc1nc(NS(=O)(=O)c2cccc(F)c2C)no1`: 5.18%; for `CN(C1CCCCC1)S(=O)(=O)N1CCN(Cc2ccco2)CC1`: -81.7%; for `c1ncn(Cc2ccc(CNCc3ccc4c(c3)OCCO4)cc2)n1`: -1.66%.
The same measure for `CCCSCC(=O)NCc1cccc(CN(C)CC)c1`: -0.823%.
For `COc1cccc(CNC(=O)C(C)N2CC(n3nc(C)cc3C)C2)c1` (stereo unspecified) the value was 0.868%; for `O=C(Nc1ccccc1)C1CCCN(C(=O)Cn2cncn2)C1` (stereo unspecified), 16.3%.
Regarding `O=C(NCCCC(=O)N1Cc2ccccc2C1)NCc1nccs1`, the cytotoxicity at 10 µM was -1.37%.
For `Cc1nc(CNC(C)c2cccc(S(=O)(=O)N(C)C)c2)no1` (stereo unspecified) the value was 0.956%.
For `CCOc1cncc(N2CCN(c3ccccc3O)CC2)n1` the value was 25.7%; for `CC(C)(C)c1cnc(CN2CCC(CO)CC2)o1`, -5.6%.
For `CN1CCN(C(=O)C2SCCc3sccc32)CC1` (stereo unspecified) the value was -12.6%; for `CN(CCOc1cccc(CNS(C)(=O)=O)c1)C1CCOCC1`, 2.37%; for `CC(C)NC(=O)CCNC(=O)c1cc(Br)cn1C(C)C`, 4.33%.
With `NC(=O)c1ccc(N2CCCCC2)c(NC(=O)c2ccc(Br)cc2)c1`, the cytotoxicity at 10 µM amounted to 11.1%.
For the molecule `Fc1ccc(CN2CCOC(Cn3cncn3)C2)c2ncccc12` (stereo unspecified), the cytotoxicity at 10 µM was determined as 0.219%.
For `Cc1cc(C)n(C2CN(CC(=O)N(C)Cc3ccco3)C2)n1` the value was -4.42%; for `CNc1cc(N2CCCC2CNCc2cccc(C(N)=O)c2)ncn1` (stereo unspecified), -7.72%.
For `Cc1nc(C)n(C2CCCN(C(=O)Cc3ccc4c(c3)CCC4)C2)n1` (stereo unspecified) the value was -10.3%; for `Clc1ccc(-c2cnc(CNC3CCc4ncnn4C3)o2)cc1` (stereo unspecified), -4.36%.
For `N#Cc1c(Cl)nsc1N1CCN(CC2CC2)CC1` the value was 28.5%.
For `Cc1cnn(CCNCc2c(C)nn(Cc3ccccc3)c2C)c1`, the cytotoxicity at 10 µM is -3.46%.
For `CN(Cc1ccc(F)cc1C#N)CC(F)(F)F` the value was 4.28%; for `CC(C)CN(CC(O)c1ccc(F)cc1)C(=O)c1cc[nH]n1` (stereo unspecified), -5.71%.
Regarding `Cc1nc(C(C)C)sc1C(=O)NS(=O)(=O)c1ccc(C#N)cc1`, the cytotoxicity at 10 µM was -6.94%.
The same measure for `CC(C)n1nc(CN2CCCC2=O)c2c1CN(C(=O)c1ccco1)C2`: 5.35%; for `COc1cccc(OC)c1-c1ccnc2cc(CC(=O)NC3CC3)nn12`: -2.67%; for `CCNc1nc(-c2cccnc2)c(-c2ccnc(N3CCOCC3)n2)s1`: -10.1%.
Consider `CCc1cc(N2CCCC(CC)(C(=O)O)C2)nc(N2CCOCC2)n1` (stereo unspecified), for which the cytotoxicity at 10 µM was 0.701%.
Regarding `COc1cccc2ccc(CN3CCN(c4ncccn4)CC3)nc12`, the cytotoxicity at 10 µM is -2.13%.
As for `CCOc1cc(CNCc2nc(C)cc(=O)[nH]2)c(Cl)cc1OC(C)C`, the cytotoxicity at 10 µM is -7.83%.
The same measure for `COCCN1CCC(C(=O)N(C)Cc2c[nH]c3ccc(C)cc23)C1` (stereo unspecified): -13.2%.
For `O=C1N(CCCc2ccccc2)CCCC1(O)CNCC1CCCCC1` (stereo unspecified) the value was -0.106%.
For `CC(=O)Nc1ccc2nc(-c3nccn3CCCN(C)C)ccc2c1` the value was -6.07%; for `CCc1ncc2c(n1)CN(C(=O)c1c(C)[nH]c(C(C)=O)c1C)C2`, -45.9%.
Regarding `NC(=O)Cn1ccnc1C1CCCN(CCSc2ccccc2)C1` (stereo unspecified), the cytotoxicity at 10 µM is -2.65%.
For `COc1ccc(CN2CCC3(CC2)C(C(=O)O)CC(=O)N3C)cc1Cl` (stereo unspecified) the value was -5.66%; for `CCOc1ccc(CNCc2cccnc2N(C)C)cc1`, -6.5%.
For `COc1cccc(Cl)c1-c1cc(CN)ccc1F` the value was -5.3%; for `Cc1nn(C)c2nc(N(C)CCN(C)C3CCCC3)sc12`, 3.55%; for `O=C1CC(NCc2ncc[nH]2)CN1CCc1cccc(Cl)c1` (stereo unspecified), -0.745%.
Consider `Cc1c[nH]c(CN2CCCCC2CCc2cccc(O)c2)c(C)c1=O` (stereo unspecified), for which the cytotoxicity at 10 µM was -14.6%.
Turning to `Cc1cc(C)n(Cc2cc(C(=O)N3CCCC3c3ccccn3)n[nH]2)n1` (stereo unspecified), the cytotoxicity at 10 µM was found to be 0.739%.
The same measure for `CCc1noc(CN(CC)C(=O)c2ccc3ncsc3c2)n1`: 12.2%; for `CC(C)[C@]1(O)CN(C(=O)CNC(N)=O)C[C@H]1C`: 5.69%.
For `Cc1nc2c(c(NCc3cnc4c(c3)CCC4)n1)CNC2` the value was -3.57%; for `CCCN1CCN(Cc2cn(CCC(N)=O)c3ccccc23)CC1`, 4.7%; for `Fc1cccc(Cl)c1Cn1ncnc1CSCCN1CCCC1`, -0.454%.
For `O=C(NCCN1CCOC1=O)c1ccc2sccc2c1`, the cytotoxicity at 10 µM worked out at 12.9%.
The same measure for `Cc1ccccc1N1CCCN(CC2(O)CCCNC2)CC1` (stereo unspecified): -6.1%.
The same measure for `Cc1ccc(C)c(C(NC2CCCC2)c2cccnc2)c1` (stereo unspecified): 23.5%; for `O=C(NCCc1ccncc1)C1CCN(Cc2ccco2)CC1`: 26.1%; for `Cc1nccc(C(=O)N2CCCC(c3cc(C(F)(F)F)[nH]n3)C2)n1` (stereo unspecified): -4.59%.
The same measure for `O=C(c1nn(-c2ccccc2F)cc1O)N1CCC2(CC1)OCCO2`: -3.24%.
Turning to `CC(C)c1noc(CCCC(=O)N2CCN(Cc3ccccn3)CC2)n1`, the cytotoxicity at 10 µM was -1.79%.
For `CCNc1cc2c(nn1)CCN(C(=O)c1cc(C)no1)C2` the value was -14.5%; for `CCn1ncc2c1CCCC2NCc1cccc2c1OCCCO2` (stereo unspecified), -13.4%.
For `Cc1ccc(CNC(C)c2ccc(OCC(=O)NC3CC3)cc2)o1` (stereo unspecified) the value was 2.07%; for `CC(NC(=O)NCCOc1ccc(Cl)cc1)c1nncn1C` (stereo unspecified), -8.47%; for `CCc1cnc(CN(C(C)=O)C2CCN(CCc3cccs3)C2)o1` (stereo unspecified), -6.78%.
For `CC(C)c1ncc2c(n1)CN(Cc1nc(Cc3ccccc3)no1)CC2` the value was -14.6%; for `Cc1ccc(C)c(NC(=O)N(C)Cc2cnn(C)c2)c1`, -3.02%; for `c1csc(-c2noc(CCCN3CCCC3Cn3cccn3)n2)c1` (stereo unspecified), -7.47%.
In the case of `COCCNC(=O)Nc1ccc(F)c(C(N)=O)c1`, the cytotoxicity at 10 µM is -6.46%.
For `CC(=O)N1[C@@H](C(=O)NCC2CC2)C[C@@H]2CN(Cc3nccs3)C[C@@H]21` the value was 1.7%.
The same measure for `Cn1cccc1CN1CCC2(CC1)CCN(C(=O)c1cnccn1)CC2`: -147%.
For `O=C(NCCc1cccs1)[C@H]1CO[C@H]2CCNC[C@H]2C1` the value was 2.11%; for `COc1ccc(CN2CC[C@H]3[C@H]2CCN3C(=O)c2cnn(C)c2)cc1`, 7.9%.
For the molecule `O=C1N(Cc2ccncc2)CCC12CCCN(c1ncc(F)cn1)C2` (stereo unspecified), the cytotoxicity at 10 µM was -7.38%.
The same measure for `Cn1ccnc1CN1C[C@@H]2[C@@H](C1)OCC(=O)N2CC1CCCC1`: -4.48%; for `Cc1nc(CN2C[C@@H]3CN(C(=O)c4cccn4C)C[C@@H]3C2=O)cs1`: 1.88%; for `CC1CCN(C(=O)[C@H]2CC[C@@H]3[C@@H](CCN3Cc3nccs3)O2)CC1`: 4.62%.
The same measure for `Cc1ccc(N2CCC3(CN(CCO)CCC3(F)F)C2)nn1` (stereo unspecified): 7.28%; for `CC1N(c2cnn(C)c2)C(=O)COC12CCN(c1ccccn1)CC2` (stereo unspecified): -5.31%; for `Cn1cc(CN2C[C@@H]3COC[C@@H](C(=O)N4CCCCO4)[C@@H]3C2)cn1`: -1.57%.
On to `COCCN1C[C@@H]2[C@@H](OC)CCN(C(=O)Cc3ccsc3)[C@@H]2C1`, for which the cytotoxicity at 10 µM is 7.68%.
For `Cc1ccccc1CC(=O)N1C[C@@H]2CC[C@H]1CN(Cc1cccnc1)C2` the value was -2.36%.
